≈ marks a conversion by molar mass, not a printed value.
Tests used:
[1] = system: Mycobacterium tuberculosis; assay: Bacteriostatic activity in Mycobacterium tuberculosis Erdman infected in mouse macrophages assessed as reduction of colony forming units after 7 days; type: functional; details: 168 h
Procedure, shortened: (§1)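 CFU read at 7 days against drug-free controls. EC90 is the lowest concentration giving 90% CFU reduction (bacteriostatic); EC99 is the lowest giving 99% (bactericidal).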

[2] = Ratio of EC90 for Mycobacterium tuberculosis Erdman to MIC for Mycobacterium tuberculosis H37Rv; type: functional
[3] = system: Mycobacterium tuberculosis; assay: Antitubercular activity against Mycobacterium tuberculosis H37Rv by broth dilution method; type: functional
[4] = Selectivity index, ratio IC50 for african green monkey Vero cells to MIC for Mycobacterium tuberculosis H37Rv; type: functional
Procedure, shortened: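 Vero cells exposed 72 h, at up to ten times the MIC, with viability read by a cell proliferation assay. SI is IC50 divided by the MIC against H37Rv; the screening criterion is SI >10.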

[5] = system: Mycobacterium tuberculosis; assay: Bactericidal activity in Mycobacterium tuberculosis Erdman infected in mouse macrophages assessed as reduction of colony forming units after 7 days; type: functional; details: 168 h; procedure, shortened: as §1
[6] = system: Mycobacterium tuberculosis; assay: Antitubercular activity against Mycobacterium tuberculosis infected in C57BL/6 mouse assessed reduction in colony forming units per lung at 25 mg/kg administered for 2 days after 24 hrs post-infection measured after 3 days by short course therapy (Rvb=6.51 +/- 0.13 logCFU/lung); type: functional
[7] = system: Mycobacterium tuberculosis; assay: Antitubercular activity against Mycobacterium tuberculosis Erdman by broth dilution method; type: functional
Procedure, shortened: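 Modified 7H10 broth (no agar or malachite green; pH 6.6) with 10% OADC and 0.05% Tween 80; broth dilution MIC90. Inoculum grown 5 days at 37°C on rotary shaker, diluted to 100 Klett units/mL (about 5 × 10^7 cfu/mL), checked by triplicate 7H10 agar counts after 4 weeks at 37°C. Compounds dissolved in DMSO, diluted in distilled water; isoniazid and PAS as reference standards.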

[8] = organism: Mus musculus; assay: Toxicity in C57BL/6 mouse assessed as overt toxicity; type: organism-based; details: in vivo
Procedure, shortened: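 C57BL/6 mice infected intranasally with approximately one million viable M. tuberculosis organisms. Dosing by gavage at 25 mg/kg body weight (compound in DMSO diluted in distilled water), starting one day post-infection and given for two days. Animals observed for ill effects or overt toxicity until sacrifice by CO2 inhalation three days post-infection. Groups of six mice.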

[9] = system: Mycobacterium tuberculosis; assay: Antitubercular activity against Mycobacterium tuberculosis infected in C57BL/6 mouse assessed reduction in colony forming units per lung at 25 mg/kg administered for 2 days after 24 hrs post-infection measured after 3 days by short course therapy (Rvb=6.37 +/- 0.24 logCFU/lung); type: functional
[10] = system: Mycobacterium tuberculosis; assay: Antitubercular activity against Mycobacterium tuberculosis infected in CD1 mouse assessed colony forming units per lung at 25 mg/kg administered 5 days a week for 4 weeks after 1 week post-infection by long course therapy (Rvb=8.80 +/- 0.18 logCFU/lung); type: functional

| SMILES | MIC90 [3] [µg/mL] | Ratio [4] | further results |
| --- | --- | --- | --- |
| O=C(N/N=C/c1cccc(Cl)c1Cl)c1ccncc1 | 0.78 (≈ 2.65 µM) | >32 | EC90 [1]: 0.071 µg/mL (≈ 0.241 µM); Ratio [2]: 0.09; EC99 [5]: 0.3 µg/mL |
| CC(/C=N/NC(=O)c1ccncc1)=C\c1ccccc1 | 0.5 (≈ 1.88 µM) | >250 | log10cfu [6]: 5.22 |
| O=C(N/N=C/c1ccc(F)c(F)c1)c1ccncc1 | 1.56 (≈ 5.97 µM) |  |  |
| O=C(N/N=C/c1ccccc1)c1ccncc1 [N'-BENZYLIDENE ISONICOTINOHYDRAZIDE] | 0.05 (≈ 0.222 µM) | 4000 |  |
| O=C(N/N=C/c1c(Cl)cccc1Cl)c1ccncc1 | < 6.25 |  |  |
| O=C(N/N=C/C=C(c1ccccc1)c1ccccc1)c1ccncc1 |  | 68 | EC90 [1]: 0.028 µg/mL (≈ 0.0855 µM); Ratio [2]: 0.28; EC99 [5]: 0.121 µg/mL |
| CC(C)C/C=C(\C=N\NC(=O)c1ccncc1)C(C)C |  | >10 | log10cfu [6]: 5.49 |
| O=C(N/N=C/c1cccc([N+](=O)[O-])c1)c1ccncc1 |  | 8 |  |
| CC(C)=CCCC(C)C/C=N/NC(=O)c1ccncc1 (stereo not drawn) | 0.2 (≈ 0.732 µM) | >1000 |  |
| O=C(N/N=C/c1c(F)cccc1F)c1ccncc1 | 0.1 (≈ 0.383 µM) | >1250 | EC90 [1]: 0.037 µg/mL (≈ 0.142 µM); Ratio [2]: 0.37; EC99 [5]: 0.15 µg/mL |
| NNC(=O)c1ccncc1 [ISONIAZID] |  |  | MIC [7]: 0.03 µg/mL (≈ 0.219 µM); Activity [8]: Non-toxic; Ratio [2]: 1; MIC [3]: 0.03 µg/mL (≈ 0.219 µM); log10cfu [9]: 5.58; log10cfu [6]: 4.96; log10cfu [10]: 4.71 |
| CC1C/C(=N/NC(=O)c2ccncc2)CC(C)(C)C1 (stereo not drawn) | < 0.025 | >2000 | EC90 [1]: 0.063 µg/mL (≈ 0.243 µM); Ratio [2]: 2.52; EC99 [5]: 0.15 µg/mL |
| CCOC(=O)C/C(Cc1ccccc1)=N/NC(=O)c1ccncc1 | 0.1 (≈ 0.307 µM) | >1250 | EC90 [1]: 0.01 µg/mL (≈ 0.0307 µM); Ratio [2]: 0.1; EC99 [5]: 0.211 µg/mL |
| CC/C=C/C=N/NC(=O)c1ccncc1 | 0.05 (≈ 0.246 µM) | 712 | EC90 [1]: 0.028 µg/mL (≈ 0.138 µM); Ratio [2]: 0.56; EC99 [5]: 0.529 µg/mL |
| CCCC/C=C(\C=N\NC(=O)c1ccncc1)CCC |  | 1.6 |  |
| CCCCCCCCCCCC/C=N\NC(=O)c1ccncc1 | 0.2 (≈ 0.63 µM) | 374 |  |
| O=C(N/N=C/c1ccc(Cl)c([N+](=O)[O-])c1)c1ccncc1 | 0.39 (≈ 1.28 µM) | >64 | EC90 [1]: 0.078 µg/mL (≈ 0.256 µM); Ratio [2]: 0.2; EC99 [5]: 0.3 µg/mL |
| C/C=C/C=N/NC(=O)c1ccncc1 | < 6.25 |  |  |
| O=C(N/N=C/c1ccc(Cl)c(Cl)c1)c1ccncc1 | 0.2 (≈ 0.68 µM) | >50 | EC90 [1]: 0.106 µg/mL (≈ 0.36 µM); Ratio [2]: 0.53; EC99 [5]: 0.596 µg/mL |
| O=C(N/N=C/c1ccccc1OCc1ccccc1)c1ccncc1 |  |  | MIC90 [7]: 0.06 µg/mL (≈ 0.181 µM); Activity [8]: Non-toxic; log10cfu [9]: 5.49 |
| CC(C)=NNC(=O)c1ccncc1 | 0.1 (≈ 0.564 µM) | >10000 |  |
| CC(C)=CCC/C(C)=C/C=N/NC(=O)c1ccncc1 | 0.1 (≈ 0.369 µM) |  |  |

| SMILES | MIC90 [3] [µg/mL] | Ratio [4] | further results |
| --- | --- | --- | --- |
| COc1cc(/C=N/NC(=O)c2ccncc2)cc(I)c1O | 0.39 (≈ 0.982 µM) | >160 |  |
| CCCCOc1ccc(/C=N/NC(=O)c2ccncc2)cc1 | 0.1 (≈ 0.336 µM) | >2000 |  |
| Nc1ccc(C(=O)O)c(O)c1 [AMINOSALICYLIC ACID] |  |  | MIC [7]: 0.03 µg/mL (≈ 0.196 µM) |
| O=C(N/N=C/c1ccc(Cl)cc1)c1ccncc1 | 0.2 (≈ 0.77 µM) | >50 | EC90 [1]: 0.04 µg/mL (≈ 0.154 µM); Ratio [2]: 0.2; EC99 [5]: 0.14 µg/mL |
| COc1ccccc1/C=C/C=N/NC(=O)c1ccncc1 | 0.1 (≈ 0.355 µM) |  |  |
| CCCCCCCCCCCCC/C=N\NC(=O)c1ccncc1 | 0.2 (≈ 0.603 µM) |  |  |
| O=C(N/N=C/c1ccc(/C=N/NC(=O)c2ccncc2)cc1)c1ccncc1 | 0.05 (≈ 0.134 µM) | >126 |  |
| COc1ccc(/C=C/C=N/NC(=O)c2ccncc2)cc1 |  | >50 |  |
| O=C(N/N=C/C=N/NC(=O)c1ccncc1)c1ccncc1 | 0.1 (≈ 0.338 µM) |  |  |
| O=C(N/N=C/c1ccccc1[N+](=O)[O-])c1ccncc1 | 0.39 (≈ 1.44 µM) |  |  |
| O=C(N/N=C/c1ccc(Br)cc1)c1ccncc1 | 3.13 (≈ 10.3 µM) | 12 |  |
| CCOC(=O)C/C(C)=N\NC(=O)c1ccncc1 [ETHYL ACETOACETATE ISONICOTINOYLHYDRAZONE] | 0.2 (≈ 0.802 µM) | >5000 |  |
| COc1cc(/C=N/NC(=O)c2ccncc2)cc(I)c1OC | 0.2 (≈ 0.486 µM) | 297 |  |
| CCC/C=C/C=N/NC(=O)c1ccncc1 | < 6.25 |  |  |
| CCC/C(CC(=O)OCC)=N/NC(=O)c1ccncc1 [ETHYL BUTYRYL ACETATE ISONICOTINOYLHYDRAZONE] | 0.39 | >2631 |  |
| CCCC/C=C/C=N/NC(=O)c1ccncc1 | < 6.25 |  |  |
| CCCCCCOc1ccc(/C=N/NC(=O)c2ccncc2)cc1 |  | 1.5 |  |
| O=C(N/N=C/c1ccc(I)cc1)c1ccncc1 | 0.2 (≈ 0.57 µM) | >50 |  |
| CCCCC/C(=N\NC(=O)c1ccncc1)c1ccccc1 | 0.39 (≈ 1.32 µM) | 25 | EC90 [1]: 0.05 µg/mL (≈ 0.169 µM); Ratio [2]: 0.13; EC99 [5]: 0.25 µg/mL |
| O=C(N/N=C/c1ccccc1Cl)c1ccncc1 | 0.78 (≈ 3 µM) | >128 |  |
| O=C(NN=C1CCCCC1)c1ccncc1 | 0.03 (≈ 0.138 µM) | >40000 | EC90 [1]: 0.08 µg/mL (≈ 0.368 µM); Ratio [2]: 2.7; log10cfu [10]: 4.65; EC99 [5]: 0.42 µg/mL |
| CCOC(=O)/C(CCc1ccccc1)=N\NC(=O)c1ccncc1 | 0.1 (≈ 0.307 µM) | >1250 |  |

— ChEMBL document CHEMBL1154084, “Preparation and antitubercular activities in vitro and in vivo of novel Schiff bases of isoniazid” (Eur J Med Chem, 2009)
